Results of several laboratories.
Target: Mitogen-activated protein kinase 12 (MAPK12, Homo sapiens, UniProt P53778)
One construct used (P53778 1-367): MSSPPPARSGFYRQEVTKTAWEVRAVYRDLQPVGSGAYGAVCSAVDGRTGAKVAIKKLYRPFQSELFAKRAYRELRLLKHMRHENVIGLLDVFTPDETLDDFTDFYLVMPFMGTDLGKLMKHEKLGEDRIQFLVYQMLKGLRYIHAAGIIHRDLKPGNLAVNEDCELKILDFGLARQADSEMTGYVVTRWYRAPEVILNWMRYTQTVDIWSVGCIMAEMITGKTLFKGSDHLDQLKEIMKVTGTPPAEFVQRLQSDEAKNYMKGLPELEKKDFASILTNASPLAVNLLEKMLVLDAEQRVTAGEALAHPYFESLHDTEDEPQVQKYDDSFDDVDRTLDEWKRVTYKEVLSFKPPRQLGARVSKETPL

CN1CCN(c2cnc3c(C4CCN(C(=O)c5ccc(OC(F)(F)F)cc5N)CC4)ncnc3c2)CC1
remaining binding (cell-free assay; competition with immobilised ligand; 1 µM): 83%

CCCOc1ccc(OC)c(F)c1C(=O)c1ccc(C(=O)N[C@@H]2CNC[C@H]2NC(=O)c2ccc3[nH]ncc3c2)cc1
remaining activity (enzyme activity; inhibitor; 10 µM): 97%

O=C(Nc1cnn(-c2csc(C(=O)NC3COC3)c2)c1)Nc1c(F)cccc1Cl
remaining activity (enzyme activity; inhibitor; 5 µM): 98.3%

CNC(=O)Nc1ccc2c(c1)CC[C@@]21OC(=O)N(CC(=O)N(Cc2ccc(F)cc2)[C@@H](C)C(F)(F)F)C1=O
remaining binding (cell-free assay; competition with immobilised ligand; 1 µM): 63%

O=C(Nc1cnn(-c2csc(C(=O)NC3COC3)c2)c1)Nc1ccccc1Cl
remaining activity (enzyme activity; inhibitor; 5 µM): 99.4%

O=C(Nc1cccnn1)N1CCC(=Cc2cccc(Oc3ccc(C(F)(F)F)cn3)c2)CC1
remaining binding (cell-free assay; competition with immobilised ligand; 1 µM): 100%

CCOc1cc(-c2nncn2C)ccc1Nc1ncc2cc(C)nc(NCC(C)(C)C)c2n1
inhibition (enzyme activity; inhibitor; FRET; 1 µM): < 15%

N#CC1(c2ccccn2)CCN(Cc2cc(C(=O)N3CCCC3)c(=O)n3ccccc23)CC1
remaining binding (cell-free assay; competition with immobilised ligand; 1 µM): 100%

CCN(CC)CCNC(=O)c1c(C)[nH]c(/C=C2\C(=O)Nc3ccc(F)cc32)c1C
inhibition (enzyme activity; inhibitor; 0.3 µM): -10%

COc1cc2ncnc(Nc3ccc(Oc4ccccc4)cc3C)c2cc1OC
inhibition (enzyme activity; inhibitor; 1 µM): 4%

Nc1ncnc2occ(-c3ccc(NC(=O)Nc4cc(C(F)(F)F)ccc4F)cc3)c12
remaining signal (cell-free assay; inhibitor; 20 µM): 0.5%

Cc1cc(NC(=O)c2cccc3cc(-c4cccc5[nH]nc(N)c45)ccc23)ccc1F
activity vs control (enzyme activity; inhibitor; 0.1 µM): 83%

Nc1nc(NC2CCCCC2)sc1C(=O)c1ccccc1
remaining activity (enzyme activity; inhibitor; 10 µM): 71%

Cn1c(=O)n(-c2ccc(C(C)(C)C#N)cc2)c2c3cc(-c4cnc5ccccc5c4)ccc3ncc21
remaining activity (enzyme activity; inhibitor; 10 µM): 101%

Cc1cnc(NC2CCOCC2)nc1-n1cnc(C(=O)NC(CN)c2cc(F)cc(Cl)c2)c1 (stereo not shown)
remaining activity (enzyme activity; inhibitor; radiometric; 1 µM): 48%

CNC(=O)c1cc(Oc2ccc(NC(=O)Nc3ccc(Cl)c(C(F)(F)F)c3)cc2)ccn1
remaining signal (cell-free assay; 0.5 µM): 94.2%

CCC(=O)N[C@H]1CC[C@@H](C(=O)N(C)c2ccc(-c3nc4ccccc4o3)cc2)C1
remaining binding (cell-free assay; competition with immobilised ligand; 1 µM): 67%

CN1CC(Oc2cnc(C#N)cc2-c2ccn3nc(NC(=O)C4CC4)cc3c2)C1
inhibition (enzyme activity; inhibitor; 1 µM): -1%

Cc1ccc(Nc2nccc(N(C)c3ccc4c(C)n(C)nc4c3)n2)cc1S(N)(=O)=O
inhibition (enzyme activity; inhibitor; 10 µM): -5%

O=C(NC[C@@H]1[C@H]2CN(C(=O)OCc3cc(C(F)(F)F)cc(C(F)(F)F)c3)C[C@@H]12)c1ccc2[nH]nnc2c1
remaining binding (cell-free assay; competition with immobilised ligand; 1 µM): 100%

Oc1cccc(-c2nc(N3CCOCC3)c3oc4ncccc4c3n2)c1
remaining activity (enzyme activity; inhibitor; 10 µM): 76%

O=C1Nc2ccc(Cl)cc2C1=Cc1cc(Cl)c(O)c(Cl)c1
remaining signal (cell-free assay; 0.5 µM): 90.5%

Cc1ccc(NC(=O)c2ccc(C)c(C(F)(F)F)c2)cc1C#Cc1nn(C2CCC(O)CC2)c2ncnc(N)c12 (stereo not shown)
remaining signal (cell-free assay; 10 µM): 68%

Nc1c(C(=O)NCc2ccc(C(=O)NCCCC3CCCCC3)cc2)cnn1-c1ccccc1
remaining binding (cell-free assay; competition with immobilised ligand; 0.1 µM): 100%

Oc1ccc(-c2nc(-c3ccncc3)c(-c3ccc(F)cc3)[nH]2)cc1
remaining signal (cell-free assay; 0.5 µM): 102%

CC(C)(C)c1nc(-c2cccc(NS(=O)(=O)c3c(F)cccc3F)c2F)c(-c2ccnc(N)n2)s1
remaining activity (enzyme activity; inhibitor; radiometric; 1 µM): 102%

COc1cc(Nc2cnc(C#N)c(O[C@H](C)CN(C)C)n2)ncc1-c1cnn(C)c1
remaining activity (enzyme activity; inhibitor; radiometric; 1 µM): 89%

CCS(=O)(=O)c1cc2cc(C[C@](O)(CC(C)(C)c3ccc(F)cc3C(N)=O)C(F)(F)F)[nH]c2cn1
remaining binding (cell-free assay; competition with immobilised ligand; 1 µM): 100%
